Measurements reported in ChEMBL document CHEMBL1817648, “Synthesis and in vitro antibacterial activity of a series of novel gatifloxacin derivatives” (Eur J Med Chem, 2011).
In brackets after ≈: the same amount, converted by molar mass.

Key:
[1] = Cytotoxicity against african green monkey Vero cells after 72 hrs by MTT assay; format: cell-based; details: chlorocebus sabaeus
Procedure, shortened: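 Vero cells were kept in Minimum Essential Medium with Earle's salts plus 10% fetal bovine serum at 37 °C under 5% CO₂. Cells were seeded at 1 × 10⁴ per well and allowed to recover 24 h. Medium was then replaced with assay medium containing compound or no drug, and cells were exposed for 72 h. CC₅₀ is the 50% cellular cytotoxic concentration.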

[2] = test system: Staphylococcus epidermidis; assay: Antibacterial activity against methicillin-resistant Staphylococcus epidermidis 09-4 after 18 to 24 hrs by NCCLS M100-S11 two fold serial dilution method; format: functional
Procedure, shortened: (§1)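 Two-fold serial dilution in agar medium. MIC read as the lowest concentration giving complete inhibition of bacterial growth after incubation at 35 °C for 18–24 h.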

[3] = test system: Klebsiella pneumoniae; assay: Antibacterial activity against Klebsiella pneumoniae 09-22 after 18 to 24 hrs by NCCLS M100-S11 two fold serial dilution method; format: functional
[4] = test system: Staphylococcus aureus; assay: Antibacterial activity against methicillin-sensitive Staphylococcus aureus 08-1 after 18 to 24 hrs by NCCLS M100-S11 two fold serial dilution method; format: functional
[5] = test system: Staphylococcus aureus; assay: Antibacterial activity against Staphylococcus aureus ATCC 25923 after 18 to 24 hrs by NCCLS M100-S11 two fold serial dilution method; format: functional; details: ATCC25923
[6] = test system: Enterococcus faecium; assay: Antibacterial activity against Enterococcus faecium 08-2 after 18 to 24 hrs by NCCLS M100-S11 two fold serial dilution method; format: functional
[7] = test system: Pseudomonas aeruginosa; assay: Antibacterial activity against Pseudomonas aeruginosa 09-33 after 18 to 24 hrs by NCCLS M100-S11 two fold serial dilution method; format: functional
[8] = test system: Staphylococcus epidermidis; assay: Antibacterial activity against methicillin-sensitive Staphylococcus epidermidis 09-6 after 18 to 24 hrs by NCCLS M100-S11 two fold serial dilution method; format: functional; procedure, shortened: as §1
[9] = test system: Pseudomonas aeruginosa; assay: Antibacterial activity against Pseudomonas aeruginosa ATCC 27853 after 18 to 24 hrs by NCCLS M100-S11 two fold serial dilution method; format: functional
[10] = test system: Pseudomonas aeruginosa; assay: Antibacterial activity against Pseudomonas aeruginosa 09-32 after 18 to 24 hrs by NCCLS M100-S11 two fold serial dilution method; format: functional
[11] = test system: Staphylococcus aureus; assay: Antibacterial activity against methicillin-resistant Staphylococcus aureus 08-1 after 18 to 24 hrs by NCCLS M100-S11 two fold serial dilution method; format: functional; procedure, shortened: as §1
[12] = test system: Escherichia coli; assay: Antibacterial activity against Escherichia coli 08-22 after 18 to 24 hrs by NCCLS M100-S11 two fold serial dilution method; format: functional
[13] = test system: Escherichia coli; assay: Antibacterial activity against Escherichia coli 08-21 after 18 to 24 hrs by NCCLS M100-S11 two fold serial dilution method; format: functional
[14] = test system: Streptococcus pneumoniae; assay: Antibacterial activity against Streptococcus pneumoniae 08-2 after 18 to 24 hrs by NCCLS M100-S11 two fold serial dilution method; format: functional
[15] = test system: Enterococcus faecalis; assay: Antibacterial activity against Enterococcus faecalis 08-12 after 18 to 24 hrs by NCCLS M100-S11 two fold serial dilution method; format: functional
[16] = test system: Klebsiella pneumoniae; assay: Antibacterial activity against Klebsiella pneumoniae 09-23 after 18 to 24 hrs by NCCLS M100-S11 two fold serial dilution method; format: functional
[17] = test system: Escherichia coli; assay: Antibacterial activity against Escherichia coli ATCC 25922 after 18 to 24 hrs by NCCLS M100-S11 two fold serial dilution method; format: functional; details: ATCC25922
[18] = test system: Enterococcus faecalis; assay: Antibacterial activity against Enterococcus faecalis 08-10 after 18 to 24 hrs by NCCLS M100-S11 two fold serial dilution method; format: functional
[19] = test system: Enterococcus faecium; assay: Antibacterial activity against Enterococcus faecium 08-7 after 18 to 24 hrs by NCCLS M100-S11 two fold serial dilution method; format: functional
[20] = test system: Staphylococcus epidermidis; assay: Antibacterial activity against methicillin-sensitive Staphylococcus epidermidis 09-3 after 18 to 24 hrs by NCCLS M100-S11 two fold serial dilution method; format: functional; procedure, shortened: as §1
[21] = test system: Streptococcus pneumoniae; assay: Antibacterial activity against Streptococcus pneumoniae 08-4 after 18 to 24 hrs by NCCLS M100-S11 two fold serial dilution method; format: functional
[22] = test system: Pseudomonas aeruginosa; assay: Antibacterial activity against Pseudomonas aeruginosa 09-34 after 18 to 24 hrs by NCCLS M100-S11 two fold serial dilution method; format: functional

Row | Structure (SMILES) | CC50 at 72 h [1] [µg/mL] | MIC [2] [µg/mL] | MIC [3] [µg/mL] | MIC [4] [µg/mL] | MIC [5] [µg/mL] | MIC [6] [µg/mL] | MIC [7] [µg/mL] | MIC [8] [µg/mL] | MIC [9] [µg/mL] | MIC [10] [µg/mL] | MIC [11] [µg/mL] | MIC [12] [µg/mL] | MIC [13] [µg/mL] | MIC [14] [µg/mL] | MIC [15] [µg/mL] | MIC [16] [µg/mL] | MIC [17] [µg/mL] | MIC [18] [µg/mL] | MIC [19] [µg/mL] | MIC [20] [µg/mL] | also measured
1 | COC(=O)CN1CCN(c2c(F)cc3c(=O)c(C(=O)O)cn(C4CC4)c3c2OC)CC1C (stereo unspecified) | 500 (≈ 1120 µM) | 32 (≈ 71.5 µM) | 128 (≈ 286 µM) | 32 (≈ 71.5 µM) | 8 (≈ 17.9 µM) | > 128 | 128 (≈ 286 µM) | 32 (≈ 71.5 µM) | 128 (≈ 286 µM) | 128 (≈ 286 µM) | 128 (≈ 286 µM) | > 128 | > 128 | > 128 | > 128 | > 128 | 128 (≈ 286 µM) | > 128 | > 128 | 32 (≈ 71.5 µM) | MIC [21]: > 128 µg/mL; MIC [22]: > 128 µg/mL
2 | COc1c(N2CCN(CC(C)=O)C(C)C2)c(F)cc2c(=O)c(C(=O)O)cn(C3CC3)c12 (stereo unspecified) | 500 (≈ 1160 µM) | 2 (≈ 4.64 µM) | 16 (≈ 37.1 µM) | 1 (≈ 2.32 µM) | 0.25 (≈ 0.579 µM) | 32 (≈ 74.2 µM) | 128 (≈ 297 µM) | 0.25 (≈ 0.579 µM) | 8 (≈ 18.5 µM) | 2 (≈ 4.64 µM) | 16 (≈ 37.1 µM) | 32 (≈ 74.2 µM) | 128 (≈ 297 µM) | 32 (≈ 74.2 µM) | 128 (≈ 297 µM) | 2 (≈ 4.64 µM) | 8 (≈ 18.5 µM) | 32 (≈ 74.2 µM) | 32 (≈ 74.2 µM) | 0.25 (≈ 0.579 µM) | MIC [21]: 2 µg/mL (≈ 4.64 µM); MIC [22]: 16 µg/mL (≈ 37.1 µM)
3 | COc1c(N2CCN(C/C(C)=N/NC(N)=O)C(C)C2)c(F)cc2c(=O)c(C(=O)O)cn(C3CC3)c12 (stereo unspecified) | 500 (≈ 1020 µM) | 2 (≈ 4.09 µM) | > 128 | > 128 | 4 (≈ 8.19 µM) | > 128 | > 128 | 1 (≈ 2.05 µM) | > 128 | 64 (≈ 131 µM) | 2 (≈ 4.09 µM) | > 128 | > 128 | 64 (≈ 131 µM) | > 128 | > 128 | > 128 | > 128 | > 128 | 2 (≈ 4.09 µM) | MIC [21]: 2 µg/mL (≈ 4.09 µM); MIC [22]: > 128 µg/mL
